# The list is not random: actives were taken first. Their share in the collection is about 3.7%.
# Kir21 block: inhibitors of mouse Kir2.1 inward-rectifier potassium channel | HEK293-Kir2.1, FluxOR thallium flux fluorescence; hits give low values | B-score at 10 µM | 0.85% of 310,000 active;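 active = fluorescence ratio B-score at or below minus 3 SD of library scores, with starting-brightness B-score within 2 SD, cut at about -4.2 in these data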;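 note: channel flux triggered by added potassium and thallium sulfate stimulus; B-score of peak minus minimum fluorescence over baseline after thallium stimulus; more negative B-score means stronger Kir2.1 block with less thallium influx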
# KCNK3 inh: human KCNK3 channel inhibition, primary screen; O14649; CHO-KCNK3 thallium flux, FluxOR fluorescence; hits give low values; B-score at 10 µM; 0.84% of 340,000 active; AID 602410;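 active = B-score under library mean minus 4 SD, starting fluorescence ratio at most library mean plus 5 SD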;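 note: more negative B-score means stronger inhibition of thallium flux through KCNK3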
# KCNK9 block: inhibitors of human KCNK9 two-pore domain potassium channel. Q9NPC2. HEK293 KCNK9, FluxOR thallium flux fluorescence; hits give low values. B-score at 10 µM. 1.2% of 310,000 active. AID 488922;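 active = ratio B-score over 3 SD below the library mean, with starting fluorescence within 5 SD of its mean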;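 note: negative B-score means less thallium flux so channel inhibition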
# KCNQ1 pot: potentiators or activators of human KCNQ1 potassium channel | P51787 | CHO-K1 KCNQ1, thallium flux FluxOR fluorescence; hits give high values | B-score at 10 µM | 0.35% of 310,000 active | AID 2648;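 active = fluorescence ratio B-score, a plate-corrected score, at least three library SD, with initial intensity B-score within 5 SD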
# Target sequence (P51787 whole entry, looked up): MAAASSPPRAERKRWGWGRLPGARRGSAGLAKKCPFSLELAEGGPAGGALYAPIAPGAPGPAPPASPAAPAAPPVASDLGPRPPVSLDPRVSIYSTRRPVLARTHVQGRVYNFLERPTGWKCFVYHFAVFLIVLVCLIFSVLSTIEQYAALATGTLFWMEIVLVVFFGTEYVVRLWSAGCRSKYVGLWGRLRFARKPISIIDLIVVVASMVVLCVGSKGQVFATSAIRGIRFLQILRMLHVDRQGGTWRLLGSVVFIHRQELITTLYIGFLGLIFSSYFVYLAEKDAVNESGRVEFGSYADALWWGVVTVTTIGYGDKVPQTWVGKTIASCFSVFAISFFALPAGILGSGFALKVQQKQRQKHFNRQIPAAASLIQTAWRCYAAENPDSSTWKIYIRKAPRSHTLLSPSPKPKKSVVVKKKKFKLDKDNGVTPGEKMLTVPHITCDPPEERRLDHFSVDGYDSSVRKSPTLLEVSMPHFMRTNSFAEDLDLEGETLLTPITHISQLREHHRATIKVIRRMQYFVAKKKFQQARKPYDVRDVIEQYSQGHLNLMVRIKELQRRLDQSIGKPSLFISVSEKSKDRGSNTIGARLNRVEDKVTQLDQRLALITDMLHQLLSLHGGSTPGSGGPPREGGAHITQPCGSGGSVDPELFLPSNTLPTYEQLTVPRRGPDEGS
#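 System: CHO-K1 cells stably expressing KCNQ1 / Medium: assay buffer for compound exposure, DMSO matched across wells / Reagent: thallium- and potassium-containing depolarizing buffer / Compound: one concentration, matched DMSO / Incubation: 20 min compound pretreatment at room temperature / Measured by: kinetic FluxOR fluorescence, 10 s baseline plus 110 s post-stimulus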
# hERG rescue: compounds protecting human hERG from proarrhythmic drug block; CHO-hERG, FluxOR thallium flux, dofetilide IC70 present; activation (rescue from dofetilide block), less the hit threshold, % at 10 µM; 0.51% of 310,000 active; AID 1511;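 active = activation above the mean of controls blocked by dofetilide plus 5 SD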;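 note: thallium influx through hERG after potassium depolarization seen as dye fluorescence rise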
# KCNQ1 block: blocks the human KCNQ1 potassium channel | AID 2642 | CHO-K1 KCNQ1, FluxOR thallium flux fluorescence; hits give high values | B-score at 10 µM | 1.3% of 310,000 active | P51787;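 active = compounds whose thallium flux B-score, printed positive for inhibition, exceeds three library SD while starting fluorescence stays within three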;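 note: channel opened by potassium depolarization with thallium stimulus after 20 min compound exposure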
# Active calls of the source: *; i = inactive; nt = no result shown.
SMILES,Kir21 block,KCNK3 inh,KCNK9 block,KCNQ1 pot,hERG rescue,KCNQ1 block
CCOC(=O)C1=C(C)NC(SC)=C(C#N)C1CC(C)C (configuration not stated),-7.08*,i,i,i,-8.4,i
CCOc1ccccc1OCCCCCc1c(C)n[nH]c1C,-4.81*,i,i,i,-23.1,i
CCc1cccc(NS(=O)(=O)c2c(C)nc3scc(C)n3c2=O)c1,-0.16,i,i,i,-12.6,i
Cc1ccc(NC(=O)c2cccnc2C(=O)O)nc1,0.55,i,i,i,-0.1,i
O=C(CNC(=O)OCc1ccccc1)NC(Cc1cnc[nH]1)C(=O)O (configuration not stated),nt,i,nt,nt,nt,nt
O=c1[nH]c(SCc2cccc(Cl)c2)nc2[nH]ncc12,-1.06,i,i,i,-7.0,i
Cc1ccc(S(=O)(=O)Nc2cc(C(C)C)c(O)cc2C)cc1,-6.47*,i,i,i,-9.6,i
N#CC1=C(SCC(=O)NC2CC2)NC(=O)C(C#N)C12CCCCC2 (configuration not stated),-1.33,i,i,i,-11.7,i
COc1ccccc1NC(=O)C1CCN(C(=O)C2CC(=O)N(c3ccc(C)cc3)C2)CC1 (configuration not stated),1.15,i,i,i,-2.7,i
Cc1ccc(NC(=O)c2ccc(OC(=O)COc3ccc(Cl)cc3C)cc2)cc1,0.54,i,i,i,-3.7,i
C[C@@H]1CN([C@H](C)CO)C(=O)Cc2cc(NC(=O)CCC(F)(F)F)ccc2O[C@@H]1CN(C)S(=O)(=O)c1ccccc1,nt,i,nt,nt,nt,nt
CC1(C)CC(=O)C/C(=N/NC(=O)COc2ccc3ccccc3c2Br)C1,0.99,i,i,i,-11.0,i
O=C(CCCn1nnnc1CN1CCOCC1)N1CCN(c2ccccc2F)CC1,0.8,i,i,8*,-8.6,i
COc1ccc(-c2cc(C(F)(F)F)nc(S(C)(=O)=O)n2)cc1,-1.3,i,i,i,-11.4,6*
CN(C(=S)NC(=O)c1ccc(Cl)cc1)C1CCCCC1,-0.4,i,i,12*,-3.6,i
O=C(CSCc1ccc(Cl)cc1)NN=C1CCCCCC1,-2.94,i,i,i,0.2,i
COc1ccccc1N(CC(=O)N/N=C/c1ccc(OCC(=O)NCc2ccco2)cc1)S(=O)(=O)c1ccc(C)cc1,-0.72,i,i,i,-11.5,i
O=C(CSc1nnc(-c2ccncc2)n1Cc1ccco1)N1c2ccccc2Sc2ccc(Cl)cc21,-0.09,i,-6.64*,i,-6.4,i
CC(=O)NC12CC3CC(C1)CC(C(=O)Oc1ccc(N(C)S(=O)(=O)c4cc(C)ccc4C)cc1)(C3)C2,1.09,i,i,i,-7.9,6*
COc1ccc(C(=O)OCC(=O)NCC2CCCO2)cc1S(=O)(=O)N1CCCc2ccccc21 (configuration not stated),-0.9,i,i,i,-6.5,i
COc1cccc(CNc2cc(CSc3ccc(Cl)cc3)nc(C)n2)c1,-7.65*,i,i,i,-9.9,i
CC(C)CCOC(=O)C[N+](C)(C)CCOC1CC2CCC1(C)C2(C)C (configuration not stated),-2.48,i,i,i,-11.8,i
CCOC(=O)CN(C(=O)COc1nc(-c2ccccc2)cc(C)c1C#N)c1cccc(OC)c1,-3.11,i,i,i,-9.5,i
O=C(CSc1nnc(SCc2cccc3ccccc23)s1)N/N=C/C=C/c1ccccc1[N+](=O)[O-],-0.12,i,-7.49*,i,-14.4,i
COC(=O)c1c(C)oc(C)c1S(=O)(=O)NCc1ccc(Cl)cc1Cl,-5.13*,i,-7.51*,i,-3.5,i
COc1ccc(N2CCN(CC(=O)Nc3ccc(C)cc3)CC2)cc1,1.75,i,i,i,-3.2,i
CC(CCc1ccccc1)NC(=O)CNc1cccc([N+](=O)[O-])c1 (configuration not stated),-4.67*,i,i,i,-11.8,i
